Pf Dd2 growth: P. falciparum Dd2 growth inhibitors, primary screen, SYBR Green fluorescence, single dose replicates | 72 h; active compounds read low | activity change, % at 10 µM | 2.3% of 94,000 active; in the data active = activity change below about -80%; inconclusive = no clear call, values can overlap the other calls
T cruzi growth-1: T. cruzi intracellular proliferation inhibitors, primary screen, cell-based, beta-gal Tulahuen parasites, NIH3T3 host, luminescence | T. cruzi beta-gal in NIH3T3, GalScreen luminescence, 90 h | inhibition, % at 8.34 µM | 5.9% of 77,000 active | AID 624255, 2012;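 active = mean inhibition above about 93%, with at least 55% of replicates each passing it, limit read from the data, passing the limit was not always enough; inconclusive = only one of those two conditions holds; inactive = neither condition holds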
IDH1 mut inh: inhibitors of IDH1 R132H reductase, primary screen, biochemical, plate reader, single point; Isocitrate dehydrogenase [NADP] cytoplasmic (Homo sapiens), O75874; inhibition, % at 10 µM; 0.18% of 70,000 active; diaphorase/resazurin fluorescence, 60 min; in the data active = inhibition above about 34%; inconclusive = no clear call, values can overlap the other calls; inactive = below about 11%;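 note: 0% = DMSO and 100% = no enzyme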
GASC1 inh: inhibitors of GASC-1 (KDM4C) histone demethylase, primary screen, biochemical, single concentration HTS; 0.15% of 96,000 active; AID 720574, 2013; inhibition, % at 12.5 µM; GST-KDM4C 2-372, H3K9me3 peptide, LANCE TR-FRET; Lysine-specific demethylase 4C (Homo sapiens), Q9H3R0;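 active = mean replicate inhibition above about 25%, with at least 55% of replicates also reaching it, limit read from the data, passing the limit was not always enough; inconclusive = only one of those two conditions met; inactive = neither condition met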
Target sequence (Q9H3R0 2-372 limits assumed): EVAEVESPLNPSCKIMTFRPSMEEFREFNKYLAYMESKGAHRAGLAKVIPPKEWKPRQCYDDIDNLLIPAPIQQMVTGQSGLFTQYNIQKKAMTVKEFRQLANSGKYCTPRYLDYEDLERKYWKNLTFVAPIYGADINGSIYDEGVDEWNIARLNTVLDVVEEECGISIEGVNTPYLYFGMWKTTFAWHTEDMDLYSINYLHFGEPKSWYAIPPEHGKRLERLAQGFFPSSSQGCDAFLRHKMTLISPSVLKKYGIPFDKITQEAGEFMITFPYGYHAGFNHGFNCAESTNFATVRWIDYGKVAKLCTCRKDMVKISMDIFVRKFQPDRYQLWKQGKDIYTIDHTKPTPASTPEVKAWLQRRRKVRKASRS
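System – N-terminal GST-fused human GASC-1 (KDM4C) fragment, residues 2-372 · Input – enzyme final amount 10 nM · Technique – LANCE TR-FRET, Eu antibody, ULight-streptavidin, EDTA, ex 340 nm, em 618/671 nm · Medium – HEPES buffer, pH 7.5, plus ascorbate · Incubation – enzyme reaction 30 min, then detection 60 min, both room temperature · Reagent – H3K9me3 peptide with Fe(II)/2OG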
T cruzi growth-2: T. cruzi intracellular proliferation inhibitors, confirmation, cell-based, NIH3T3 host, beta-gal parasite, luminescence, cherry-pick; shares compounds with T cruzi growth-1; T. cruzi beta-gal in NIH3T3, GalScreen luminescence, 90 h; inhibition, % at 8.35 µM; 72% of 5,600 active; AID 651739, 2012;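 active = mean replicate inhibition above about 95% and at least 55% of replicates individually reaching it, limit read from the data; inconclusive = only one of the two criteria is met; inactive = neither criterion is met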
T cruzi growth-3: inhibitors of intracellular T. cruzi replication, confirmation, NIH3T3 host cells, beta-gal parasites, cherry-pick, set 2; shares compounds with T cruzi growth-1; T. cruzi beta-gal in NIH3T3, GalScreen luminescence, 90 h; inhibition, % at 2.09 µM; 21% of 5,600 active; AID 651740, 2012;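 active = mean inhibition above about 95%, with at least 55% of replicates also reaching it, limit read from the data; inconclusive = meets just one of the two conditions; inactive = meets neither condition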;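 note: plate controls were neutral control median for no effect and positive control median for full effect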
NIH3T3 tox: cytotoxicity in mouse NIH/3T3 fibroblasts, confirmation, cytotoxicity control for T. cruzi proliferation inhibitor project, cell-based, cherry-pick, single point; shares compounds with T cruzi growth-1; NIH/3T3 viability, CellTiter-Glo ATP luminescence, 90 h; cytotoxicity (signal decrease), % at 8.35 µM; 14% of 5,600 active; AID 651742, 2012;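 active = mean signal decrease across replicates above about 35% based on untreated-well scatter, with enough replicates individually passing, limit read from the data; inconclusive = no rule stated though some were filed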;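 note: 0% = median of neutral control wells and 100% = median of positive control wells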
3T3 cytotox 2: NIH/3T3 fibroblast cytotoxicity, confirmation, cytotoxicity control, cell-based, cherry-pick, single point, set 2; AID 651744, 2012; 56% of 5,600 active; shares compounds with T cruzi growth-1; inhibition, % at 24.9 µM; NIH/3T3 viability, CellTiter-Glo ATP luminescence, 90 h;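 active = mean loss of cell viability signal at or above a set limit, and enough replicates individually reaching it; inconclusive = meets only the mean limit or only the replicate share; inactive = meets neither condition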;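 note: 0% = median of neutral control wells and 100% = median of positive control wells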
Numbers without * were called inactive; ? = inconclusive; · = no result shown. Hits are enriched below; roughly 5.8% of the tested compounds scored in any of these assays.

SMILES | Pf Dd2 growth | T cruzi growth-1 | IDH1 mut inh | GASC1 inh | T cruzi growth-2 | T cruzi growth-3 | NIH3T3 tox | 3T3 cytotox 2
OC[C@@H]1[C@@H](c2ccc(C#Cc3ccccc3)cc2)[C@@H]2CN(CC3CCOCC3)CCCCN12 | -47 | ? | · | -1 | 105* | 65 | 52* | 105*
N#Cc1c(NC(=O)c2cc(S(=O)(=O)N3CCOCC3)cs2)sc2c1CCCC2 | · | · | 0 | · | · | · | · | ·
N#C[C@H]1[C@@H](c2ccc(C#Cc3cccc(F)c3)cc2)[C@H](CO)N1C(=O)C1CCCC1 | -22 | 100* | · | -2 | 92 | 105* | 9 | 103*
O=C(Cn1ccc([N+](=O)[O-])n1)Nc1ccc(F)c(Cl)c1 | · | · | 0 | · | · | · | · | ·
Cc1ccccc1S(=O)(=O)N1CCCCN2[C@H](CO)[C@@H](c3ccc(-c4ccccc4)cc3)[C@@H]2C1 | 3 | 102* | · | · | 98* | 80 | 36* | 45*
Cc1nc(C(F)(F)F)nc(Sc2cccc(C(F)(F)F)c2)c1C | · | · | 0 | · | · | · | · | ·
C[C@H](CO)N1C[C@H](C)[C@@H](CN(C)S(=O)(=O)c2ccc(F)cc2)Oc2ncc(/C=C/c3ccccc3)cc2C1=O | -66 | 85* | · | -3 | 103* | 49 | -1 | -1
COc1ccc(C(=O)C(C)Oc2cccc(NC(=O)c3ccc([N+](=O)[O-])cc3)c2)cc1 (configuration not stated) | · | · | 0 | · | · | · | · | ·
C[C@@H]1CN([C@H](C)CO)C(=O)c2cc(NC(=O)NC3CCCCC3)ccc2O[C@@H](C)CCCCO[C@H]1CN(C)C(=O)Nc1ccc(C(F)(F)F)cc1 | · | · | 0 | 0 | · | · | · | ·
C[C@H](CO)N1C[C@H](C)[C@@H](CN(C)S(=O)(=O)c2ccccc2F)Oc2ncc(/C=C/c3ccccc3)cc2C1=O | -72 | 126* | 0 | -4 | 101* | 55 | 25 | 26
O=C(C1CCCC1)N1CCCCN2[C@@H](CO)[C@@H](c3ccc(C#CC4CC4)cc3)[C@@H]2C1 | -39 | 93 | · | · | · | · | · | ·
C[C@@H]1CN([C@H](C)CO)C(=O)c2cccc(NC(=O)c3nc4ccccc4s3)c2O[C@@H]1CN(C)C(=O)Nc1ccc(C(F)(F)F)cc1 | -65 | 80 | · | -1 | · | · | · | ·
COc1ccccc1NC(=O)N1CC[C@H]2[C@@H]1c1cc(-c3ccc(F)cc3)ccc1N(C)[C@H]2CO | -66 | 101* | · | 1 | 106* | ? | 9 | 29*
COc1cccc(-c2ccc([C@@H]3[C@@H](CO)N4CCCCN(S(=O)(=O)c5cccs5)C[C@@H]34)cc2)c1 | 35 | 97* | · | -2 | 60 | -3 | 21 | 25*
C[C@H]1CCCCO[C@H](CN(C)Cc2ccc(Cl)c(Cl)c2)[C@@H](C)CN([C@@H](C)CO)C(=O)c2cc(NC(=O)Nc3ccccc3)ccc2O1 | -61 | 69 | · | -2 | · | · | · | ·
C[C@@H]1CN([C@@H](C)CO)S(=O)(=O)c2ccc(C#CC3CC3)cc2O[C@H]1CN(C)C(=O)C1CCCCC1 | -43 | ? | · | -2 | 105* | 81 | 38* | 29*
COc1ccccc1CN1C[C@@H](C)[C@@H](OC)CN(C)C(=O)c2ccc(NC(C)=O)cc2OC[C@@H]1C | -24 | 22 | 0 | 3 | · | · | · | ·
Cc1sc2nc(SCC(=O)O)n(-c3ccc(Cl)c(Cl)c3)c(=O)c2c1C | · | · | 8 | · | · | · | · | ·

Screens as filed in PubChem BioAssay.
